Series [1] can be described thus: Cytotoxicity against human PANC1 cells assessed as cell viability by MTT assay in presence of hENT1 inhibitor dipyridamole. To be noted: PANC-1. It counts as functional, cell-based. Put shortly: (§1)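 PANC1 pancreatic cancer cells were grown with the test agent, with or without dipyridamole to block hENT1 nucleoside transport. Viable cells were counted by colorimetric MTT assay, and EC50 was taken as the concentration blocking proliferation by 50%.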
In general terms: Tetrazolium dyes change colour on reduction, which living cells bring about.

Series [2] in a line: Cytotoxicity against human RT112 cells assessed as cell viability by MTT assay in presence of dCK substrate deoxycytidine. It counts as functional, cell-based. To be noted: RT-112. Put shortly:
(§2)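 RT112 cancer cells were grown with the test agent, with or without 2′-deoxycytidine as a competing dCK substrate to mimic dCK down-regulation. Viable cells were counted by colorimetric MTT assay, and EC50 was taken as the concentration blocking proliferation by 50%.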

Series [3] concerns MIA PaCa-2. As to the kind of experiment: Antitumor activity against human MIAPaCa2 cells xenografted in Balb/c nude mouse assessed as tumor growth inhibition at 0.076 mmol/kg, ip measured on day 7. The series is classed as functional, organism-based.
Series [4] can be described thus: Cytotoxicity against human RT112 cells assessed as cell viability by MTT assay in absence of dCK substrate deoxycytidine. The series is classed as functional, cell-based. To be noted: RT-112. Put shortly:
as §2

The target of series [5] is Cytidine deaminase (Homo sapiens, UniProt P32320). Kind of series: Drug degradation assessed as recombinant human cytidine deaminase-mediated dFdU formation at 100 uM measured within 2 mins by UV absorption spectroscopic analysis. The series is classed as ADME. Put shortly:
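Compound or gemcitabine incubated with cytidine deaminase. UV absorption scanned at 220–350 nm over 30 min. Deamination to dFdU is read as an absorbance shift from 267 to 257 nm.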

A short description of series [6]: Prodrug activation in human MIAPaCa2 cells assessed as formation of dFdCTP after 24 hrs in presence of dCK inhibitor 2T2D. The series is classed as cell-based. The conditions noted are these: mia paca-2, 24 h. An outline of the steps: (§3)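 Pancreatic cells were exposed to the agent for 24 h, with or without a dCK inhibitor or the hENT1 inhibitor NBTI. Intracellular dFdCTP was measured by UPLC-MS/MS on a C18 column. Elution used a 10 mM ammonium acetate/acetonitrile gradient at 700 μL/min. Detection was by triple-quadrupole heated electrospray, transition m/z 502.0→159.0 at 37 V collision energy.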

In series [7] the test system is BXPC-3. As to the kind of experiment: Antitumor activity against human BxPC3 cells xenografted in Balb/c nude mouse assessed as tumor growth inhibition at 0.19 mmol/kg, ip administered every week for 3 weeks. The series is classed as functional, organism-based.
For series [8], the system named is MIA PaCa-2. As to the kind of experiment: Antitumor activity against human MIAPaCa2 cells xenografted in Balb/c nude mouse assessed as tumor growth inhibition at 0.19 mmol/kg, ip administered every week for 3 weeks. It counts as functional, organism-based. Background: In xenograft studies the graft and the host belong to different species.
Series [9] relates to MIA PaCa-2. As to the kind of experiment: Cytostatic activity against human MIAPaCa2 cells after 72 hrs by MTS assay. It counts as functional, cell-based. The conditions noted are these: MIA PaCa-2, 72 h. An outline of the steps:
(§4)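 Pancreatic carcinoma cell proliferation assay. IC50 is the concentration that inhibits tumor cell proliferation by 50%. Values are means of at least two independent experiments.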

A short description of series [10]: Prodrug activation in human MIAPaCa2 cells assessed as formation of dFdCTP after 24 hrs in presence of hENT1 inhibitor NBTI. It counts as cell-based. To be noted: mia paca-2, 24 h. Put shortly: as §3
The nature of series [11]: Prodrug activation in human BxPC3 cells assessed as formation of dFdCTP after 24 hrs in presence of dCK inhibitor 2T2D. The series is classed as cell-based. The conditions noted are these: bxpc-3, 24 h. Put shortly:
as §3

Series [12] concerns BXPC-3. As to the kind of experiment: Cytostatic activity against human BxPC3 cells after 72 hrs by MTS assay. The series is classed as functional, cell-based. The conditions noted are these: BXPC-3, 72 h. Put shortly: as §4
Series [13] has as its system RT-112. Kind of series: Ratio of EC50 for human RT112 cells in presence of dCK substrate deoxycytidine to EC50 for human RT112 cells in absence of dCK substrate deoxycytidine. It counts as functional. An outline of the steps: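 RT112 cells exposed to compound with or without the dCK substrate 2′-deoxycytidine, which competes for dCK activity. Viable cells counted by colorimetric MTT assay. EC50 is the concentration blocking cell proliferation, compared between the two conditions.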

The nature of series [14]: Prodrug activation in human BxPC3 cells assessed as formation of dFdCTP after 24 hrs in presence of hENT1 inhibitor NBTI. It counts as cell-based. The conditions noted are these: bxpc-3, 24 h. Put shortly: as §3
Series [15] can be described thus: Cytotoxicity against human PANC1 cells assessed as cell viability by MTT assay in absence of hENT1 inhibitor dipyridamole. To be noted: PANC-1. The series is classed as functional, cell-based. An outline of the steps: as §1
For series [16], the system named is CCRF-CEM. Kind of series: Cytostatic activity against human CEM cells after 72 hrs by coulter counter analysis. It counts as functional, cell-based. Put shortly:
(§5)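 Tumor cell proliferation assay with murine leukemia and human T-lymphoblast cells. IC50 is the concentration that inhibits proliferation by 50%. Values are means of at least two independent experiments.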

For series [17], the system named is Mus musculus. Kind of series: Toxicity in Balb/c nude mouse xenografted with human BxPC3 cells assessed as change in body weight at 0.19 to 0.076 mmol/kg, ip administered 2 times per week for 2 weeks measured every week during compound treatment. The series is classed as organism-based, BXPC-3. The conditions noted are these: in vivo, 336 h.
The subject of series [18] is L1210. As to the kind of experiment: Cytostatic activity against mouse L1210 cells after 48 hrs by coulter counter analysis. The conditions noted are these: L1210, 48 h. The series is classed as functional, cell-based. An outline of the steps:
as §5

Series [19] deals with MIA PaCa-2. Kind of series: Ratio of gemcitabine IC50 to compound IC50 for human MIAPaCa2 cells after 72 hrs by MTS assay. The series is classed as functional.

Active and inactive are the calls of the source. The calls are words filed in the database; no cut-off is given here.

Broadly, the EC50 is the concentration giving half of the maximal effect. The term IC50 denotes the concentration needed to halve the response being measured.

Chain of Cytidine deaminase (P32320 whole entry): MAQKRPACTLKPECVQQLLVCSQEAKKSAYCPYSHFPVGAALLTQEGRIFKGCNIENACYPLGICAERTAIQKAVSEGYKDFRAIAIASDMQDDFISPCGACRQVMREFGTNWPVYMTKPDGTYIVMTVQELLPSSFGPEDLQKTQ

In the case of `Nc1ccn([C@@H]2O[C@H](CO)[C@@H](O)C2(F)F)c(=O)n1` [GEMCITABINE], the EC50 in series [1] was > 2 mM; in series [2] it was 105 nM; in series [4], 1.4 nM; in series [15] it was 611 µM. Besides, the TGI entry in series [3] and in series [8] was “Active” throughout. Besides, in series [5], the Stability result is “Unstable”. The Drug metabolism result in series [6], in series [10], in series [11] and in [14] was “Not Active” throughout. Also, the TGI result in [7] was “inactive”. Moreover, the IC50 in series [9] came to 1040 nM; in series [12], 670 nM; in series [16], 86 nM. Further, in series [13], the “Ratio EC50” value is 75. Further, the Activity entry in [17] was “Non-toxic”.

Consider `C[C@H](NP(=O)(OC[C@H]1O[C@@H](n2ccc(N)nc2=O)C(F)(F)[C@@H]1O)Oc1ccccc1)C(=O)OCC(C)(C)C` (stereo partly specified), for which the IC50 in [18] is 390 nM; in series [9] it was 1410 nM; in series [12], 360 nM; in series [16] it was 440 nM.

As to `CC(C)OC(=O)[C@H](C)NP(=O)(OC[C@H]1O[C@@H](n2ccc(N)nc2=O)C(F)(F)[C@@H]1O)Oc1ccccc1` (stereo partly specified), the IC50 in series [18], in series [9], in series [12] and in series [16] was > 5000 nM in each case.

For `CCCCCOC(=O)[C@H](C)NP(=O)(OC[C@H]1O[C@@H](n2ccc(N)nc2=O)C(F)(F)[C@@H]1O)Oc1ccccc1` (stereo partly specified), the results for the IC50 in [18] and in [16] were 24 nM and 80 nM, respectively.

Consider `CCCCCCOC(=O)[C@H](C)NP(=O)(OC[C@H]1O[C@@H](n2ccc(N)nc2=O)C(F)(F)[C@@H]1O)Oc1ccccc1` (stereo partly specified), for which the figures for the IC50 in series [18] and in [16] were 16 nM and 81 nM, respectively.

With `CCCCCCOC(=O)[C@H](C)NP(=O)(OC[C@H]1O[C@@H](n2ccc(N)nc2=O)C(F)(F)[C@@H]1O)Oc1cccc2ccccc12` (stereo partly specified), the IC50 was determined as 22 nM in [18] and 75 nM in series [16].

On to `C[C@H](NP(=O)(OC[C@H]1O[C@@H](n2ccc(N)nc2=O)C(F)(F)[C@@H]1O)Oc1cccc2ccccc12)C(=O)OC1CCCC1` (stereo partly specified), for which the “Ratio IC50” value in [19] came to 2. The IC50 in series [18] was found to be 180 nM; in [9] it was 460 nM; in series [12], 150 nM; in [16] it was 110 nM.

The values above are taken from ChEMBL document CHEMBL3124861, “Application of ProTide technology to gemcitabine: a successful approach to overcome the key cancer resistance mechanisms leads to a new agent (NUC-1031) in clinical development” (J Med Chem, 2014).
